In ChEMBL document CHEMBL4393666, “Synthesis and Anti-HCV Activities of 4'-Fluoro-2'-Substituted Uridine Triphosphates and Nucleotide Prodrugs: Discovery of 4'-Fluoro-2'- C-methyluridine 5'-Phosphoramidate Prodrug (AL-335) for the Treatment of Hepatitis C Infection” (J Med Chem, 2019):

How the values were obtained:
[1] = test system: Hepatitis C virus; assay: Antiviral activity against HCV con1 subgenomic replicon infected in human HuH7 cells assessed as reduction in viral RNA replication by qRT-PCR analysis; assay type: functional, organism-based, Hepacivirus hominis; conditions: isolate Con1, Huh-7
Method in brief: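 Con1 subgenomic replicon Huh-7 cells (neomycin selection, kept in DMEM/10% FBS with 0.25 mg/ml G418) treated with compounds in DMEM, 2% FBS, 0.5% DMSO, no G418, at 37°C. Total RNA extracted; HCV RNA copy number by multiplex Taqman QRT-PCR. EC50/EC90 by 4-parameter curve fit; EC50 is the mean of ≥2 independent runs.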

[2] = Cytotoxicity against human A549 cells treated for 8 days measured post-last dose by Celltiter-glo luminescent assay; assay type: cell-based
Method in brief: (§1)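 Cells at 1×10^5/well on collagen I, first kept 8 days in recommended medium without drug. Then compound exposure for 8 days, refed every other day. Viability by CellTiter-Glo luminescence; CC50 by curve fitting.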

[3] = Cytotoxicity against human HeLa cells treated for 8 days measured post-last dose by Celltiter-glo luminescent assay; assay type: cell-based; method in brief: as §1
[4] = Drug metabolism in Beagle dog liver assessed as 2a-TP level at 9.87 mg/kg, po administered as single dose measured at 4 hrs by LC-MS/MS analysis; assay type: ADME, organism-based, Canis lupus familiaris; conditions: in vivo
Method in brief: (§2)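 Male non-naïve beagle dogs fasted overnight, single oral dose of 9.87 mg/kg (5 mg/kg parent nucleoside equivalent) as a solution in 40% PEG400/water. Liver extracts analysed for NTP by LC-MS/MS against liver-homogenate calibrants. N=2 at 4 h, N=3 at 12 and 24 h.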

[5] = Drug metabolism in human primary hepatocytes assessed as 2a-TP formation after 24 hrs by LC-MS/MS analysis
[6] = test system: Hepatitis C virus; assay: Antiviral activity against HCV genotype 1a H77 expressing NS5B measured after 3 days by bright-glo luciferase reporter gene assay; assay type: functional, organism-based, Hepacivirus hominis; conditions: subtype 1a H77, 72 h
Method in brief: (§3)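 Chimeric replicons carrying the NS5B of each genotype (1a H77, 1b Con1, 2b ADQ73660, 3a NZL1, 4a ABD75829). Firefly luciferase is driven by the poliovirus IRES and the HCV nonstructural genes by the EMCV IRES. Transiently transfected into Lunet cells, 10,000 cells/well. 3-fold serial dilutions, 0.5% DMSO final, 3 days. Read-out: firefly luciferase (Bright-Glo).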

[7] = Drug metabolism in Beagle dog liver assessed as 2a-TP level at 9.87 mg/kg, po administered as single dose measured at 24 hrs by LC-MS/MS analysis; assay type: ADME, organism-based, Canis lupus familiaris; conditions: in vivo; method in brief: as §2
[8] = Drug metabolism in human HuH7 cells assessed as 2a-TP formation per million cells at 50 uM after 24 hrs by LC-MS/MS analysis; assay type: ADME, cell-based; conditions: huh-7, 24 h
Method in brief: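 Huh-7 cells in 6-well plates, DMEM with 10% FBS and G418, incubated with compound at 50 μM extracellular for 24 h at 37°C, 5% CO2. Washed with cold 0.9% NaCl, lysed in 70% methanol. Intracellular NTP by LC-MS/MS against cell-matrix calibrants, internal standard N6-benzoyladenine; expressed per million cells.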

[9] = test system: Hepatitis C virus; assay: Antiviral activity against HCV genotype 4a subgenomic replicon expressing NS5B measured after 3 days by bright-glo luciferase reporter gene assay; assay type: functional, organism-based, Hepacivirus hominis; conditions: subtype 4a, 72 h; method in brief: as §3
[10] = Cytotoxicity against human HuH7 cells infected with HCV con1 subgenomic replicon assessed as reduction in cell viability measured after 3 days by CellTiter-blue cell viability assay; assay type: cell-based, Huh-7
Method in brief: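 Con1 replicon Huh-7 cells treated as for the replicon assay (DMEM, 2% FBS, 0.5% DMSO, no G418, 37°C) for 3 days. Viability by CellTiter-Blue; CC50 by curve fitting.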

[11] = Drug metabolism in Beagle dog liver assessed as 2a-TP level at 9.87 mg/kg, po administered as single dose measured at 12 hrs by LC-MS/MS analysis; assay type: ADME, organism-based, Canis lupus familiaris; conditions: in vivo; method in brief: as §2
[12] = Cytotoxicity against human HuH7 cells treated for 8 days measured post-last dose by Celltiter-glo luminescent assay; assay type: cell-based, Huh-7; method in brief: as §1
[13] = test system: Hepatitis C virus; assay: Antiviral activity against HCV genotype 2b subgenomic replicon expressing NS5B measured after 3 days by bright-glo luciferase reporter gene assay; assay type: functional, organism-based, Hepacivirus hominis; conditions: subtype 2b, 72 h; method in brief: as §3
[14] = test system: Hepatitis C virus; assay: Antiviral activity against HCV genotype 1 infected in human assessed as reduction in viral infection at 800 mg, qd measured after 6 weeks in presence of odalasvir/simeprevir relative to control; assay type: functional, Hepacivirus hominis; set-up: scale not given: the % may be the effect or the level left
[15] = Drug metabolism in human primary hepatocytes assessed as 2a-TP formation at 10 uM after 6 to 24 hrs by LC-MS/MS analysis
[16] = Cytotoxicity against human U937 cells treated for 8 days measured post-last dose by Celltiter-glo luminescent assay; assay type: cell-based, U-937; method in brief: as §1
[17] = test system: Hepatitis C virus; assay: Antiviral activity against HCV genotype 1b con1 subgenomic replicon expressing NS5B measured after 3 days by bright-glo luciferase reporter gene assay; assay type: functional, organism-based, Hepacivirus hominis; conditions: subtype 1b con1, 72 h; method in brief: as §3
[18] = Drug metabolism in human hepatocytes assessed as 2a-TP formation per million cells at 50 uM after 24 hrs by LC-MS/MS analysis; assay type: ADME, cell-based, Hepatocyte
Method in brief: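 Primary human hepatocytes, 1.5-2 million cells/well, in Williams E medium, acclimated >18 h. Incubated with compound at 50 μM extracellular for 24 h at 37°C, 5% CO2. Washed with cold saline, methanol/water lysis, NTP measured by LC-MS/MS per million cells.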

[19] = test system: Hepatitis C virus; assay: Antiviral activity against HCV genotype 3a NZL1 subgenomic replicon expressing NS5B measured after 3 days by bright-glo luciferase reporter gene assay; assay type: functional, organism-based, Hepacivirus hominis; conditions: subtype 3a NZL1, 72 h; method in brief: as §3
[20] = Cytotoxicity against human MT4 cells treated for 8 days measured post-last dose by Celltiter-glo luminescent assay; assay type: cell-based; method in brief: as §1
[21] = Cytotoxicity against human HepG2 cells treated for 8 days measured post-last dose by Celltiter-glo luminescent assay; assay type: cell-based; method in brief: as §1

Compound: CC(C)OC(=O)[C@H](C)N[P@](=O)(OC[C@@]1(F)O[C@@H](n2ccc(=O)[nH]c2=O)[C@](C)(O)[C@@H]1O)Oc1ccccc1 [ADAFOSBUVIR]
- EC50 [1]: 0.07 µM
- CC50 at 192 h [2]: > 100 µM
- CC50 at 192 h [3]: > 100 µM
- Drug metabolism [4]: 23.19 µM
- Drug metabolism [5]: Dose-dependent effect
- EC50 [6]: 0.06 µM
- Drug metabolism [7]: 29.991 µM
- Drug metabolism [8]: 5695 pmol
- EC50 [9]: 0.06 µM
- CC50 at 72 h [10]: > 99 µM
- Drug metabolism [11]: 35.222 µM
- CC50 at 192 h [12]: 96.1 µM
- EC50 [13]: 0.04 µM
- Activity [14]: 100%
- Drug metabolism [15]: Metabolite_Detected
- CC50 at 192 h [16]: > 100 µM
- EC50 [17]: 0.04 µM
- Drug metabolism [18]: 3540 pmol
- EC50 [19]: 0.06 µM
- CC50 at 192 h [20]: > 100 µM
- CC50 at 192 h [21]: > 100 µM
